PG9 binder: small molecules binding HIV-1 gp120 antibody PG9. 360,000 compounds, 0.43% hits. TR-FRET gp120-PG9 antibody binding. inhibition, % at 6.7 µM. AID 624416; in the data active means inhibition above about 8.5%
NR2E3 ag-1: activates human NR2E3 receptor; CHO-S Gal4-NCOR/VP16-NR2E3 two-hybrid, luciferase; AID 602229; 360,000 compounds, 0.35% hits; Q9Y5X4; inhibition of corepressor binding, % at 3.98 µM;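 active means inhibition above the mean of all tested compounds plus 3 SD, cut at about 70% in these data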;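 further: 0% = DMSO with NR2E3 transfected cells and 100% = cells lacking NR2E3 construct; higher means lower luciferase signal from less NR2E3 corepressor binding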
Target sequence (Q9Y5X4 whole entry, looked up, the tested form may be a part): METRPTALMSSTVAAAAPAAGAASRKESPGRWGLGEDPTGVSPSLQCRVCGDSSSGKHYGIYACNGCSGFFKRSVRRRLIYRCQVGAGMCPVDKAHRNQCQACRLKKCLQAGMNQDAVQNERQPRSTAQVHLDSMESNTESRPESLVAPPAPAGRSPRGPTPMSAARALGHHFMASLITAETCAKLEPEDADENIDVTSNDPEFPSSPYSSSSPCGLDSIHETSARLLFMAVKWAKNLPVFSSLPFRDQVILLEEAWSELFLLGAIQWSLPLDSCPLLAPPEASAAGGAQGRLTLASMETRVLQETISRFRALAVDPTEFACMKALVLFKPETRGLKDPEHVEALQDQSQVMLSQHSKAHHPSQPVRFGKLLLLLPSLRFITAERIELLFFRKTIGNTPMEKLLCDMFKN
NR2E3 ag-2: NR2E3 (human) agonism; GST-NR2E3/biotin-RetCOR TR-FRET, 1536-well; Q9Y5X4; inhibition of corepressor binding, % at 4.78 µM; 320,000 compounds, 0.12% hits;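 active means percent inhibition above the cutoff of mean plus 3 SD of all tested compounds, set per screening campaign, cut at about 20% in these data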;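 further: 0% = DMSO wells and 100% = biotin wells as full block of FRET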
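Test system: GST-NR2E3 and biotin-RetCOR proteins | Quantity: 1.35 nM GST-tagged NR2E3 final | Medium: Tris pH 7.5 | Also added: 7 nM biotin-RetCOR | Dosing: Compound at 4.8 µM, single dose | Timing: 5 h at 4 °C | Detection: Time-resolved FRET | Read-out basis: Percent inhibition | Benchmarks: Biotin wells as high control, 0.6% DMSO wells as low control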
NR1D1 modulator: Rev-erb alpha (human) modulation; P20393; Rev-erbα–FITC-DNA binding, fluorescence polarization, 90 min; activity, % at 10 µM; 370,000 compounds, 0.79% hits;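 active means activity above about 14%, limit read from the data; passing the limit was not always enough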;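 further: 0% = DMSO wells with 35 nM protein and 100% = DMSO wells with 750 nM protein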
PKA-R2B act: activators of human PKA-R2B complex; 340,000 compounds, 0.079% hits; PKA-R2B holoenzyme dissociation, Cy5-IP20 fluorescence polarization; R2B truncated from residue 108, S112A mutant; 0% DMSO only, 100% 113 µM cGMP; activation, % at 11.4 µM; P22694+P31323;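 active means activation above a cutoff set at the mean over all compounds plus 3 SD, cut at about 18% in these data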;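 further: higher means more holoenzyme dissociation and a rise in polarization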
PKA-R1A act: activates the PKA-R1A holoenzyme complex; P00514+P68181; PKA-R1A dissociation, Cy5-IP20 fluorescence polarization; scaled: DMSO 0%, 113 µM cGMP 100%; activation, % at 11.4 µM; 340,000 compounds, 0.083% hits; AID 504707;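 active means percent activation above the mean of all tested compounds plus 3 SD, cut at about 19% in these data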;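 further: higher means more PKAc released from R1A so a rise in polarization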
NR2E3 ag confirm: confirmation of human NR2E3 agonists; shares compounds with NR2E3 ag-1; CHO-S mammalian two-hybrid NR2E3-NCOR, luciferase luminescence; inhibition, % at 3.98 µM; 2,300 compounds, 51% hits; AID 624378;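 active means average inhibition above a cutoff equal to the mean inhibition of all tested compounds plus one SD, cut at about 70% in these data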;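 further: 0% = DMSO in NR2E3 cells and 100% = DMSO in cells lacking NR2E3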
VP16 counter: GAL4-VP16 reporter inhibition in NR2E3 agonist counterscreen. CHO-S GAL4-VP16 luciferase reporter, luminescence. shares compounds with NR2E3 ag-1. 2,300 compounds, 29% hits. inhibition, % at 3.98 µM;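 active means mean inhibition above a cutoff equal to the average over all tested compounds plus one standard deviation, cut at about 70% in these data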;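 further: luciferase from a UAS reporter driven by GAL4-VP16 transactivation; 0% = DMSO with VP16-transfected cells and 100% = DMSO with cells lacking VP16; higher means less reporter light so more repression of VP16 activity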
An asterisk follows results filed as active. In the library only some 1.6% were active in any assay of this set; here they are far more common.

Results for Cc1ccc(S(=O)(=O)Nc2cccc3cccnc23)c([N+](=O)[O-])c1 ?
PG9 binder: 0.5; NR2E3 ag-1: 75.5*; NR2E3 ag-2: 1.1; NR1D1 modulator: 5.7; PKA-R2B act: 2.5; PKA-R1A act: 5.5; NR2E3 ag confirm: 54.6; VP16 counter: 22.4

Results for CC(NC(=O)C(Cc1ccccc1)=NO)c1ccccc1 (configuration not stated) ?
PG9 binder: -2.4; NR2E3 ag-1: 10.0; NR1D1 modulator: -0.3; PKA-R2B act: 1.0; PKA-R1A act: -2.6

Results for CCOC(=O)N1CCN(C(=O)c2ccc(S(=O)(=O)Nc3ccc(C)cc3)cc2)CC1 ?
PG9 binder: 0.3; NR2E3 ag-1: 54.0; NR1D1 modulator: -4.3; PKA-R2B act: 0.8; PKA-R1A act: -5.6; NR2E3 ag confirm: 81.0*; VP16 counter: 51.4

Results for CNc1nc(-c2ccc(S(=O)(=O)N3CCCCC3)cc2)cs1 ?
PG9 binder: 0.9; NR2E3 ag-1: 53.8; NR2E3 ag-2: 7.1; NR1D1 modulator: 6.2; PKA-R2B act: -4.8; PKA-R1A act: -6.6; NR2E3 ag confirm: -27.3; VP16 counter: -6.6

How did Cc1ccc2[nH]c(=O)c3cc(C(=O)NCCC(C)C)sc3c2c1 do in these assays?
PG9 binder: -0.7; NR2E3 ag-1: -13.4; NR1D1 modulator: -2.8; PKA-R2B act: 4.1; PKA-R1A act: 0.6

How did N=C1SC(c2ccccc2)C(=O)N1c1ncc(Cc2ccccc2Cl)s1 (configuration not stated) do in these assays?
PG9 binder: -3.1; NR2E3 ag-1: 57.8; NR2E3 ag-2: -1.2; NR1D1 modulator: -5.8; PKA-R2B act: -6.5; PKA-R1A act: -4.1; NR2E3 ag confirm: 59.0; VP16 counter: 20.4

How did CCCCCCCCCCOC(=O)Cn1c(COc2ccccc2OC)[n+](C)c2ccccc21 do in these assays?
PG9 binder: 2.2; NR2E3 ag-1: 47.9; NR2E3 ag-2: -0.1; NR1D1 modulator: -0.3; PKA-R2B act: -1.6; PKA-R1A act: -1.4; NR2E3 ag confirm: 95.0*; VP16 counter: 68.9

Results for N#C/C(=N\Nc1cccc(C(F)(F)F)c1)C(=O)c1csc(-c2cccnc2)n1 ?
PG9 binder: 0.8; NR2E3 ag-1: 77.2*; NR2E3 ag-2: -1.0; NR1D1 modulator: -1.2; PKA-R2B act: -1.1; PKA-R1A act: 9.2; NR2E3 ag confirm: 94.2*; VP16 counter: 77.4*

Results for CCC1Sc2ccc(S(=O)(=O)Nc3ccc(OC)c(OC)c3)cc2NC1=O (configuration not stated) ?
PG9 binder: -3.2; NR2E3 ag-1: 88.4*; NR2E3 ag-2: 0.4; NR1D1 modulator: -4.7; PKA-R2B act: -2.1; PKA-R1A act: -0.2; NR2E3 ag confirm: 81.0*; VP16 counter: 56.6

What do the screens show for `Cc1ccc(NNC(=O)C(=O)N2CCCCC2)cc1`?
PG9 binder: -0.8; NR2E3 ag-1: 57.4; NR2E3 ag-2: 1.8; NR1D1 modulator: -1.8; PKA-R2B act: -2.0; PKA-R1A act: -10.2; NR2E3 ag confirm: 37.4; VP16 counter: 24.2

How did CCn1nc(C)c(CNC(=O)c2ccc(OC3CCN(Cc4ccccn4)CC3)cc2)c1C do in these assays?
PG9 binder: -1.8; NR2E3 ag-1: 79.2*; NR1D1 modulator: 0.9; PKA-R2B act: 3.7; PKA-R1A act: -7.4; NR2E3 ag confirm: 56.9; VP16 counter: 60.1

Results for N=c1c2c(ccn1CCCCc1ccccc1)Oc1ccc3ccccc3c1C2c1ccccc1 (configuration not stated) ?
NR1D1 modulator: -3.1

What do the screens show for `O=S(=O)(Nc1cccc2cccnc12)c1ccccc1`?
PG9 binder: -0.4; NR2E3 ag-1: 85.8*; NR2E3 ag-2: -0.1; NR1D1 modulator: 6.3; PKA-R2B act: -9.7; PKA-R1A act: -10.4; NR2E3 ag confirm: 18.1; VP16 counter: 3.6

Results for O=C(Nc1ccc(Cl)c(Cl)c1)c1cccc(S(=O)(=O)NCc2cccnc2)c1 ?
PG9 binder: -1.3; NR2E3 ag-1: 55.4; NR2E3 ag-2: -2.4; NR1D1 modulator: 6.4; PKA-R2B act: -6.8; PKA-R1A act: -0.8; NR2E3 ag confirm: 84.3*; VP16 counter: 71.5*

Results for Cc1cc(C(=O)COC(=O)c2ccc(O)cc2O)c(C)n1-c1ccccc1 ?
PG9 binder: -1.2; NR2E3 ag-1: 24.7; NR2E3 ag-2: 0.8; NR1D1 modulator: 7.9; PKA-R2B act: 6.3; PKA-R1A act: -7.5

How did CCOc1cc(S(=O)(=O)NCc2ccncc2)ccc1Cl do in these assays?
PG9 binder: 0.2; NR2E3 ag-1: 88.1*; NR2E3 ag-2: 4.3; NR1D1 modulator: 3.6; NR2E3 ag confirm: 97.3*; VP16 counter: 87.4*

Results for C[C@@H]1CN([C@H](C)CO)C(=O)CCCn2nncc2CO[C@H]1CN(C)C(=O)Nc1ccc2c(c1)OCO2 ?
PG9 binder: -0.3; NR2E3 ag-1: -34.9; NR1D1 modulator: -2.2; PKA-R2B act: -5.0; PKA-R1A act: -14.0

Results for CCOC(=O)Cc1nc(N2CCN(C(=O)C3CCCO3)CC2)c2c(C)c(C(=O)OCC)sc2n1 (configuration not stated) ?
NR1D1 modulator: -3.1

How did Cn1nnnc1Sc1ncnc2scc(-c3cccc(Br)c3)c12 do in these assays?
PG9 binder: -0.4; NR2E3 ag-1: 50.7; NR1D1 modulator: -4.1; PKA-R2B act: 2.1; PKA-R1A act: -6.6; NR2E3 ag confirm: 26.2; VP16 counter: 45.6

Results for COC(=O)C1=CN(c2ccc(F)cc2)C(N)=C(C#N)C1c1cccc(F)c1 (configuration not stated) ?
PG9 binder: -1.4; NR1D1 modulator: 1.1

How did Cn1c(=O)c2[nH]c(CCCCCCCCc3nc4ccccc4[nH]3)nc2n(C)c1=O do in these assays?
PG9 binder: -0.2; NR2E3 ag-1: 68.0; NR1D1 modulator: 6.0; PKA-R2B act: -4.6; PKA-R1A act: 3.4; NR2E3 ag confirm: 78.8*; VP16 counter: 60.6

How did CC(=O)c1ccc(S(=O)(=O)N2CCN(c3ccnc4cc(Cl)ccc34)CC2)cc1 do in these assays?
PG9 binder: -1.1; NR2E3 ag-1: 59.1; NR1D1 modulator: 1.6; PKA-R2B act: 4.5; PKA-R1A act: 9.3; NR2E3 ag confirm: 62.4; VP16 counter: 54.2

Screening results from PubChem.
